Assay results as given in ChEMBL document CHEMBL1149634, “1-Acylthiosemicarbazides, 1,2,4-triazole-5(4H)-thiones, 1,3,4-thiadiazoles and hydrazones containing 5-methyl-2-benzoxazolinones: synthesis, analgesic-anti-inflammatory and antimicrobial activities” (2007).
Converted amounts (≈) assume the structure as drawn.

Assays:
Mus musculus [1] = assay: Analgesic activity in mouse assessed as inhibition of acetic acid induced-abdominal writhing at 100 mg/kg, ip by Koster test; assay type: functional; details: Abdomen, route intraperitoneal
Mus musculus [2] = assay: Antiinflammatory activity against carrageenan-induced hind paw oedema in mouse assessed as inhibition of swelling thickness at 100 mg/kg, po after 180 mins; assay type: functional; details: 3 h
Method in brief: (§1)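 Fasted mice (n = 5–6) were dosed orally with the sample in 0.5% CMC/water. One hour later, carrageenan (0.5 mg/25 µl in 154 mM saline) was injected subplantar into the right hind paw. The right-minus-left footpad thickness difference was measured with dial gauge callipers every 90 min over 6 h. Inhibition % is calculated versus vehicle control; mean ± SEM, Student's t test.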

Mus musculus [3] = assay: Antiinflammatory activity against carrageenan-induced hind paw oedema in mouse assessed as swelling thickness at 50 mg/kg, po after 360 mins; assay type: functional; method in brief: as §1
Pseudomonas aeruginosa = assay: Antibacterial activity against Pseudomonas aeruginosa ATCC 27853 after 24 hrs by broth microdilution test; assay type: functional; details: ATCC 27853, 24 h
Method in brief: (§2)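 NCCLS broth microdilution in Mueller-Hinton broth with an inoculum of 5 × 10^5 cfu/mL. Compounds were dissolved in DMSO, diluted in sterile water, and tested as twofold dilutions from 512 to 0.5 µg/mL. Plates were incubated at 35 °C for 24 h. MIC is the lowest concentration preventing visible growth.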

Mus musculus [4] = assay: Antiinflammatory activity against carrageenan-induced hind paw oedema in mouse assessed as swelling thickness at 50 mg/kg, po after 90 mins; assay type: functional; method in brief: as §1
Mus musculus [5] = assay: Antiinflammatory activity against carrageenan-induced hind paw oedema in mouse assessed as swelling thickness at 50 mg/kg, po after 180 mins; assay type: functional; method in brief: as §1
Staphylococcus aureus = assay: Antibacterial activity against Staphylococcus aureus ATCC 29213 after 24 hrs by broth microdilution test; assay type: functional; details: ATCC 29213, 24 h; method in brief: as §2
Candida albicans = assay: Antifungal activity against Candida albicans ATCC 90028 after 48 hrs by broth microdilution test; assay type: functional; details: ATCC 90028, 48 h
Method in brief: (§3)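 Yeasts tested by NCCLS M27-A broth microdilution in RPMI 1640 (with L-glutamine, without sodium bicarbonate) with an inoculum of 0.5–2.5 × 10^3 cfu/mL. Compounds were prepared from DMSO solution diluted in water as twofold dilutions from 512 to 0.5 µg/mL. Plates were incubated at 35 °C for 48 h. MIC is the lowest concentration giving no visible growth.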

Mus musculus [6] = assay: Antiinflammatory activity against carrageenan-induced hind paw oedema in mouse assessed as inhibition of swelling thickness at 200 mg/kg, po after 270 mins; assay type: functional; details: 4.5 h; method in brief: as §1
Mus musculus [7] = assay: Antiinflammatory activity against carrageenan-induced hind paw oedema in mouse assessed as inhibition of swelling thickness at 100 mg/kg, po after 90 mins; assay type: functional; details: 1.5 h; method in brief: as §1
Mus musculus [8] = assay: Antiinflammatory activity against carrageenan-induced hind paw oedema in mouse assessed as inhibition of swelling thickness at 200 mg/kg, po after 90 mins; assay type: functional; details: 1.5 h; method in brief: as §1
Mus musculus [9] = assay: Antiinflammatory activity against carrageenan-induced hind paw oedema in mouse assessed as swelling thickness at 100 mg/kg, po after 360 mins; assay type: functional; method in brief: as §1
Candida parapsilosis = assay: Antifungal activity against Candida parapsilosis ATCC 22019 after 48 hrs by broth microdilution test; assay type: functional; details: Lodderomyces parapsilosis, ATCC 22019, 48 h; method in brief: as §3
Mus musculus [10] = assay: Analgesic activity in mouse assessed as inhibition of hind paw lick at 100 mg/kg, ip by hot plate test; assay type: functional; details: route intraperitoneal
Enterococcus faecalis = assay: Antibacterial activity against Enterococcus faecalis ATCC 29212 after 24 hrs by broth microdilution test; assay type: functional; details: ATCC 29212, 24 h; method in brief: as §2
Mus musculus [11] = assay: Antiinflammatory activity against carrageenan-induced hind paw oedema in mouse assessed as inhibition of swelling thickness at 200 mg/kg, po after 180 mins; assay type: functional; details: 3 h; method in brief: as §1
Pichia kudriavzevii = assay: Antifungal activity against Candida krusei ATCC 6258 after 48 hrs by broth microdilution test; assay type: functional; details: ATCC 6258, 48 h; method in brief: as §3
Mus musculus [12] = assay: Antiinflammatory activity against carrageenan-induced hind paw oedema in mouse assessed as swelling thickness at 100 mg/kg, po after 270 mins; assay type: functional; method in brief: as §1
Mus musculus [13] = assay: Antiinflammatory activity against carrageenan-induced hind paw oedema in mouse assessed as inhibition of swelling thickness at 200 mg/kg, po after 360 mins; assay type: functional; details: 6 h; method in brief: as §1
Mus musculus [14] = assay: Antiinflammatory activity against carrageenan-induced hind paw oedema in mouse assessed as swelling thickness at 50 mg/kg, po after 270 mins; assay type: functional; method in brief: as §1
Escherichia coli = assay: Antibacterial activity against Escherichia coli ATCC 25922 after 24 hrs by broth microdilution test; assay type: functional; details: ATCC 25922, 24 h; method in brief: as §2
Mus musculus [15] = assay: Toxicity in mouse assessed as ulceration effect at 200 mg/kg; assay type: functional, organism-based; parameters: dose 200 mg/kg
Method in brief: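 Mice given 200 mg/kg orally in the carrageenan oedema study were killed under deep ether anaesthesia 6 h after treatment. Stomachs were opened along the greater curvature and examined under a dissecting microscope for lesions or bleeding. Result is expressed as the ratio of ulcerated animals per group.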

Mus musculus [16] = assay: Antiinflammatory activity against carrageenan-induced hind paw oedema in mouse assessed as swelling thickness at 200 mg/kg, po after 360 mins; assay type: functional; method in brief: as §1
Mus musculus [17] = assay: Antiinflammatory activity against carrageenan-induced hind paw oedema in mouse assessed as swelling thickness at 100 mg/kg, po after 180 mins; assay type: functional; method in brief: as §1
Mus musculus [18] = assay: Antiinflammatory activity against carrageenan-induced hind paw oedema in mouse assessed as inhibition of swelling thickness at 50 mg/kg, po after 90 mins; assay type: functional; details: 1.5 h; method in brief: as §1
Mus musculus [19] = assay: Antiinflammatory activity against carrageenan-induced hind paw oedema in mouse assessed as inhibition of swelling thickness at 100 mg/kg, po after 360 mins; assay type: functional; details: 6 h; method in brief: as §1
Mus musculus [20] = assay: Antiinflammatory activity against carrageenan-induced hind paw oedema in mouse assessed as inhibition of swelling thickness at 100 mg/kg, po after 270 mins; assay type: functional; details: 4.5 h; method in brief: as §1
Mus musculus [21] = assay: Analgesic activity in mouse assessed as inhibition of acetic acid induced-abdominal writhing at 200 mg/kg, ip by Koster test; assay type: functional; details: Abdomen, route intraperitoneal

SMILES	inhibition in vivo at 100 mg/kg (Mus musculus [1])	inhibition in vivo at 100 mg/kg (Mus musculus [2])	Activity (Mus musculus [3])	MIC (Pseudomonas aeruginosa)	Activity (Mus musculus [5])	MIC (Staphylococcus aureus)	MIC (Candida albicans)	inhibition in vivo at 200 mg/kg (Mus musculus [6])	inhibition in vivo at 100 mg/kg (Mus musculus [7])	inhibition in vivo at 200 mg/kg (Mus musculus [8])	MIC (Candida parapsilosis)	inhibition in vivo at 100 mg/kg (Mus musculus [10])	MIC (Enterococcus faecalis)	inhibition in vivo at 200 mg/kg (Mus musculus [11])	MIC (Pichia kudriavzevii)	Activity (Mus musculus [12])	inhibition in vivo at 200 mg/kg (Mus musculus [13])	Activity (Mus musculus [14])	MIC (Escherichia coli)	Activity (Mus musculus [15])	other results
CNc1nnc(Cn2c(=O)oc3ccc(C)cc32)s1	73.8%	21.4%	96%	512 mg/L (≈ 1850 µM)	101.3%	512 mg/L (≈ 1850 µM)	256 mg/L (≈ 926 µM)	33.3%	62.7%	63.5%	256 mg/L (≈ 926 µM)	54.3%	512 mg/L (≈ 1850 µM)	46.9%	256 mg/L (≈ 926 µM)	110.4%	14.5%	106.8%	512 mg/L (≈ 1850 µM)		Activity (Mus musculus [4]): 66%; Activity (Mus musculus [9]): 106.7%
Cc1ccc2oc(=O)n(CC(=O)NNC(=S)Nc3ccccc3)c2c1	55.6%	31.3%	153.3%	256 mg/L (≈ 718 µM)	140.9%	256 mg/L (≈ 718 µM)	256 mg/L (≈ 718 µM)	30.5%	79.8%	40.3%	128 mg/L (≈ 359 µM)	23.9%	512 mg/L (≈ 1440 µM)	53.4%	256 mg/L (≈ 718 µM)	92%	34.1%	162.6%	256 mg/L (≈ 718 µM)	Not toxic	Activity (Mus musculus [9]): 79.2%
COc1ccc(/C=N/NC(=O)Cn2c(=O)oc3ccc(C)cc32)cc1	65.7%		87.2%	256 mg/L (≈ 754 µM)	82.3%	256 mg/L (≈ 754 µM)	128 mg/L (≈ 377 µM)	38.3%	82.4%	87.9%	512 mg/L (≈ 1510 µM)	27.5%	128 mg/L (≈ 377 µM)	65.2%	128 mg/L (≈ 377 µM)	95.4%		108.8%	512 mg/L (≈ 1510 µM)	Toxic	Activity (Mus musculus [16]): 86.2%; Activity (Mus musculus [17]): 100.8%; inhibition in vivo at 50 mg/kg (Mus musculus [18]): 19.5%; inhibition in vivo at 100 mg/kg (Mus musculus [19]): 17.5%
CCNc1nnc(Cn2c(=O)oc3ccc(C)cc32)s1	68.5%	33.8%	94%	512 mg/L (≈ 1760 µM)	90.1%	512 mg/L (≈ 1760 µM)	512 mg/L (≈ 1760 µM)	45.4%	84.8%	85.3%	256 mg/L (≈ 882 µM)	25.4%	> 512 mg/L	71.3%	512 mg/L (≈ 1760 µM)		11.1%	102.8%	512 mg/L (≈ 1760 µM)		inhibition in vivo at 100 mg/kg (Mus musculus [20]): 7.1%; inhibition in vivo at 50 mg/kg (Mus musculus [18]): 7.9%
Cc1ccc2oc(=O)n(CC(=O)N/N=C/c3ccc(Br)cc3)c2c1	72.6%	43.7%	83%	> 512 mg/L	94.6%	> 512 mg/L	64 mg/L (≈ 165 µM)	11.1%	44.4%		128 mg/L (≈ 330 µM)	20.3%	> 512 mg/L	46.9%	256 mg/L (≈ 659 µM)	92%		95.9%	> 512 mg/L	Toxic	Activity (Mus musculus [16]): 84.4%; inhibition in vivo at 50 mg/kg (Mus musculus [18]): 1.9%; inhibition in vivo at 100 mg/kg (Mus musculus [19]): 19.1%
CCn1c(Cn2c(=O)oc3ccc(C)cc32)n[nH]c1=S	43.5%		146.7%	256 mg/L (≈ 882 µM)	91.1%	512 mg/L (≈ 1760 µM)	512 mg/L (≈ 1760 µM)	25.9%	57.1%	56.5%	256 mg/L (≈ 882 µM)	36.2%	512 mg/L (≈ 1760 µM)	31.8%	256 mg/L (≈ 882 µM)	117.6%	19.7%	147.3%	512 mg/L (≈ 1760 µM)	Not toxic	Activity (Mus musculus [17]): 95.9%; Activity (Mus musculus [4]): 82.9%; Activity (Mus musculus [9]): 87.1%
Cc1ccc2oc(=O)n(Cc3n[nH]c(=S)n3C)c2c1	49.6%	11.8%	97.8%	512 mg/L (≈ 1850 µM)	85.1%	> 512 mg/L	512 mg/L (≈ 1850 µM)	15.8%	79.8%	42%	256 mg/L (≈ 926 µM)	2.2%	> 512 mg/L	38.6%	512 mg/L (≈ 1850 µM)			120.7%	512 mg/L (≈ 1850 µM)	Not toxic	Activity (Mus musculus [16]): 79.1%; inhibition in vivo at 100 mg/kg (Mus musculus [20]): 14.8%; Activity (Mus musculus [4]): 67.5%; inhibition in vivo at 100 mg/kg (Mus musculus [19]): 27.4%
CC(=O)Oc1ccccc1C(=O)O [ASPIRIN]																					inhibition in vivo at 200 mg/kg (Mus musculus [21]): 65.7%
